Measurements as given in ChEMBL document CHEMBL3414476, “Novel multitarget-directed ligands (MTDLs) with acetylcholinesterase (AChE) inhibitory and serotonergic subtype 4 receptor (5-HT4R) agonist activities as potential agents against Alzheimer's disease: the design of donecopride” (J Med Chem, 2015).
Activity calls are given as the source filed them. The calls are words filed in the database; no cut-off is given here.

Assays:
[1] = molecular target: 5-hydroxytryptamine receptor 4 (Homo sapiens) (UniProt Q13639); experiment: Displacement of [3H]GR113808 from human 5-HT4R at 10 nM by radioligand binding assay
Sequence of 5-hydroxytryptamine receptor 4 (Homo sapiens) (Q13639 whole entry): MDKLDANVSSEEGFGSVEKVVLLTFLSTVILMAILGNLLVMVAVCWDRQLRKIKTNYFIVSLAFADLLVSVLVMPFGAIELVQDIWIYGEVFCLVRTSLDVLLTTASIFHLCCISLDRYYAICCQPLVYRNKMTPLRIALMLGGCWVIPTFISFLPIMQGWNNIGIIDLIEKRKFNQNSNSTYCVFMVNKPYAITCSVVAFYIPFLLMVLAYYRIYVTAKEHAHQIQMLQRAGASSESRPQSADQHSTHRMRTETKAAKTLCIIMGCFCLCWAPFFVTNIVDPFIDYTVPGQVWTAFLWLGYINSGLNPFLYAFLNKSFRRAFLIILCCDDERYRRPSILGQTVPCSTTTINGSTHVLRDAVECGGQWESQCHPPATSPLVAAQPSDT
Method in brief: (§1)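 Recombinant human 5-HT4 membranes, 2.5 μg protein, incubated in duplicate with 0.2 nM [3H]GR113808 in 25 mM Tris pH 7.4 for 60 min at 25 °C, with or without drug at 10−6 or 10−8 M. Filtered on PEI-presoaked GF/C filters, washed with ice-cold buffer. Nonspecific binding with 30 μM serotonin. Read-out is % inhibition of binding.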

Acetylcholinesterase [2] = molecular target: T1, Acetylcholinesterase (Homo sapiens, UniProt P22303); experiment: Inhibition of human erythrocyte AChE pre-incubated for 5 mins before acetylthiocholine iodide substrate by Ellman' method
T1 sequence (P22303 whole entry): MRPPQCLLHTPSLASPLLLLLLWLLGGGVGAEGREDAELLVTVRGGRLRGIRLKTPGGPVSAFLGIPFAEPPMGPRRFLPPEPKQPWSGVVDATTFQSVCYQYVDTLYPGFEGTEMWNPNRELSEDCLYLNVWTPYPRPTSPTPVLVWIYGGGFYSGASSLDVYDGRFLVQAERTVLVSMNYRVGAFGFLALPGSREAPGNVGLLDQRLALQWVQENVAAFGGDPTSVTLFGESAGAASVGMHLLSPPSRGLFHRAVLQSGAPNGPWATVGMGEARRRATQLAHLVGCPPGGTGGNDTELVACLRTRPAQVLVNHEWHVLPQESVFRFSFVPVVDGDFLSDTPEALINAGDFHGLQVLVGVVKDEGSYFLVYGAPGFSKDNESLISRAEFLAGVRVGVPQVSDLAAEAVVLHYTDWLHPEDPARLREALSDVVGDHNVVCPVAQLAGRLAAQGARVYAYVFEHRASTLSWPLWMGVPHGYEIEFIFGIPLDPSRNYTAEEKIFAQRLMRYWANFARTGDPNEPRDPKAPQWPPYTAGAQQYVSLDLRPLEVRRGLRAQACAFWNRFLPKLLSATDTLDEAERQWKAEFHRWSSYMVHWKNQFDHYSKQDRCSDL

Cholinesterase = Cholinesterase (Equus caballus, UniProt P81908); experiment: Inhibition of equine serum BuChE pre-incubated for 5 mins before butyrylthiocholine iodide substrate by Ellman' method
Sequence of Cholinesterase (P81908 whole entry): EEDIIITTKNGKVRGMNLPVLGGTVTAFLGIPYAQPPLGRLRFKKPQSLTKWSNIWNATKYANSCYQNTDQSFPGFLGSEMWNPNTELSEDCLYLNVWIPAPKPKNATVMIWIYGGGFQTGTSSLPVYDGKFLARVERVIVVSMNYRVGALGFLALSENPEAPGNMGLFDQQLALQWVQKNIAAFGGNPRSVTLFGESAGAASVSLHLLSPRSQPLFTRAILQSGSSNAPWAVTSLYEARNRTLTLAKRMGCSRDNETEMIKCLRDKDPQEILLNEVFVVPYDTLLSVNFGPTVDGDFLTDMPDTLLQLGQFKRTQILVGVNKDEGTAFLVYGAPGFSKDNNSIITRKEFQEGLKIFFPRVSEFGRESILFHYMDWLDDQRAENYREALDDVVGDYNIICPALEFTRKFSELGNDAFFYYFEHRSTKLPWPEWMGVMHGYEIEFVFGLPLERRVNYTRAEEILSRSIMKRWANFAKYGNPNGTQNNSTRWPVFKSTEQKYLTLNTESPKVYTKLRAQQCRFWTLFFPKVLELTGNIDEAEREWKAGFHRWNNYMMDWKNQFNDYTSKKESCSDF
Method in brief: (§2)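 Ellman assay in 96-well format: 0.3 mM DTNB in phosphate buffer pH 7.4, compound in DMSO, and enzyme (human erythrocyte AChE or equine serum BuChE, 0.05 U final) preincubated 5 min at 25 °C. Started with 10 mM acetyl- or butyrylthiocholine iodide; A412 followed every minute for 10 min, substrate-free blank.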

[3] = molecular target: 5-hydroxytryptamine receptor 4 (Cavia porcellus, UniProt O70528); experiment: Displacement of [3H]GR113808 from 5-HT4R in guinea pig brain membranes incubated for 30 mins by radioligand binding assay; type: cell membranes, Membrane
Sequence of 5-hydroxytryptamine receptor 4 (O70528 whole entry): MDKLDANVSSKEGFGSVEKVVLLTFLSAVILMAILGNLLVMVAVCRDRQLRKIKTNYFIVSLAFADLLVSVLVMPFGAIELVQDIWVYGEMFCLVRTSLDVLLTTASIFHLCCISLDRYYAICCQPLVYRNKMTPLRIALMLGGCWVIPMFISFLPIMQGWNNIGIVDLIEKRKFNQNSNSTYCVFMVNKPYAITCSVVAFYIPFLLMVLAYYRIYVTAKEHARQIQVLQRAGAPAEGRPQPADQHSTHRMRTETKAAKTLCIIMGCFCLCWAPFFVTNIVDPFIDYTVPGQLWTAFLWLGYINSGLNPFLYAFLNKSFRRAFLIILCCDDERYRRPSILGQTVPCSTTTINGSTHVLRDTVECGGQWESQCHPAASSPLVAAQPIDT

[4] = molecular target: 5-hydroxytryptamine receptor 4 (Homo sapiens) (UniProt Q13639); experiment: Agonist activity at HA-tagged 5-HT4R (unknown origin) expressed in COS7 cells assessed as cAMP accumulation by HTRF assay; type: functional, cell-based; design: concentration or dose not given beside the values; details: COS-7
[5] = molecular target: 5-hydroxytryptamine receptor 4 (Homo sapiens) (UniProt Q13639); experiment: Displacement of [3H]GR113808 from human 5-HT4R at 1 uM by radioligand binding assay; method in brief: as §1
[6] = molecular target: Cholinesterase (Equus caballus) (UniProt P81908); experiment: Inhibition of equine serum BuChE at 10 uM pre-incubated for 5 mins before butyrylthiocholine iodide substrate by Ellman' method; method in brief: as §2
Sequence of Cholinesterase (Equus caballus) (P81908 whole entry): as the sequence (P81908 whole entry) above

Acetylcholinesterase [7] = molecular target: T1, Acetylcholinesterase; experiment: Inhibition of human erythrocyte AChE at 10 uM pre-incubated for 5 mins before acetylthiocholine iodide substrate by Ellman' method; method in brief: as §2
Mus musculus [8] = experiment: Toxicity in NMRI mouse assessed as induction of sleep at 10 mg/kg, ip; type: organism-based; design: dose 10 mg/kg, route intraperitoneal; details: in vivo
Method in brief: (§3)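 Mice in groups of four received graded IP doses of […]. Behavioural and neurological changes (hypo- or hyperactivity, ataxia, tremors, convulsion, etc.) were scored by standardized observation at 30 min, 3 h and 24 h against controls.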

Mus musculus [9] = experiment: Toxicity in NMRI mouse assessed as induction of hypoactivity at 10 mg/kg, ip; type: organism-based; design: dose 10 mg/kg, route intraperitoneal; details: in vivo; method in brief: as §3
Mus musculus [10] = experiment: Toxicity in NMRI mouse assessed as induction of ataxia at 10 mg/kg, ip; type: organism-based; design: dose 10 mg/kg, route intraperitoneal; details: in vivo; method in brief: as §3
Mus musculus [11] = experiment: Antiamnesic activity in NMRI mouse assessed as reversal of scopolamine-induced spontaneous alteration deficit at 0.1 mg/kg, ip co-administered with 0.3 mg/kg DPZ by Y maze test; type: functional, organism-based
Method in brief: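 Scopolamine 0.5 mg/kg given SC 30 min before the Y-maze test. The reference combination was 0.1 mg/kg IP (30 min before) plus DPZ 0.3 mg/kg SC (20 min before), in 0.9% NaCl vehicle. Percent spontaneous alternation = actual/(total arm entries − 2) × 100. Mean ± SD, n = 10–12, univariate t test versus 50%.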

Mus musculus [12] = experiment: Toxicity in NMRI mouse assessed as induction of exophtalmy at 2 mg/kg, ip; type: organism-based; design: dose 2 mg/kg, route intraperitoneal; details: in vivo
Method in brief: (§4)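 Behavioural and neurological changes scored by standardized observation at 30 min, 3 h and 24 h against controls.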

Mus musculus [13] = experiment: Toxicity in NMRI mouse assessed as induction of irritability at 2 mg/kg, ip; type: organism-based; design: dose 2 mg/kg, route intraperitoneal; details: in vivo; method in brief: as §4
Mus musculus [14] = experiment: Toxicity in NMRI mouse assessed as induction of hyperactivity at 2 mg/kg, ip; type: organism-based; design: dose 2 mg/kg, route intraperitoneal; details: in vivo; method in brief: as §4
Mus musculus [15] = experiment: Antiamnesic activity in NMRI mouse assessed as reversal of scopolamine-induced spontaneous alteration deficit at 1 mg/kg, ip by Y maze test; type: functional, organism-based; design: dose 1 mg/kg
Mus musculus [16] = experiment: Antidepressant-like activity in NMRI mouse assessed as reduction in immobility time at 0.3 mg/kg, ip administered 30 mins before test; type: functional, organism-based; design: dose 0.3 mg/kg
Method in brief: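 Male NMRI mice given drug in 0.9% NaCl IP 30 min before the test, not pretested. Each mouse swam 6 min in a 12 cm diameter cylinder, water 13 cm deep at 23−24 °C. Immobility was scored over the last 4 min. n = 10−12, SNK test versus NaCl.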

Mus musculus [17] = experiment: Toxicity in NMRI mouse assessed as induction of hypoactivity at 100 mg/kg, ip; type: organism-based; design: dose 100 mg/kg, route intraperitoneal; details: in vivo; method in brief: as §3
Mus musculus [18] = experiment: Toxicity in NMRI mouse assessed as toxic symptoms at 1 to 10 mg/kg, ip; type: organism-based; design: dose 1-10 mg/kg, route intraperitoneal; details: in vivo; method in brief: as §3
Mus musculus [19] = experiment: Toxicity in NMRI mouse assessed as effect on spontaneous locomotor activity at 10 mg/kg, ip dosed 30 mins before placing mouse in actimeter; type: organism-based; design: dose 10 mg/kg, route intraperitoneal; details: in vivo, 0.5 h
Method in brief: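 Adult male NMRI mice were dosed IP 30 min before being placed individually in an infrared actimeter. Beam interruptions were counted over 30 min. Mean ± SD, n = 9–10, SNK test versus NaCl.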

Mus musculus [20] = experiment: Antiamnesic activity in NMRI mouse assessed as reversal of scopolamine-induced spontaneous alteration deficit at 0.3 mg/kg, ip by Y maze test; type: functional, organism-based; design: dose 0.3 mg/kg
Method in brief: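 Male NMRI mice, 3 months old, 35−40 g. Scopolamine 0.5 mg/kg SC 30 min before the Y-maze test; test drug in 0.9% NaCl IP 30 min before. Spontaneous alternation = actual/possible alternations (total arm entries minus two) × 100. n = 10−12. Compared with 50% by univariate t test.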

Mus musculus [21] = experiment: Increase in sAPPalpha level in C57BL/6 mouse CSF at 1 mg/kg, ip measured after 90 mins by ELISA method; type: functional, organism-based; design: dose 1 mg/kg
Method in brief: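 Wild-type C57BL/6 mice, 2 months old, n = 7/group. Single IP injection of vehicle (0.9% NaCl, 0.2% DMSO) or drug. After 90 min, CSF was taken from the cisterna magna under anesthesia, frozen at −80 °C and heated at 60 °C for 5 min. sAPPα measured by mouse/rat ELISA read at 620/450 nm. Unpaired t test.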

Mus musculus [22] = experiment: Toxicity in NMRI mouse assessed as induction of passivity at 100 mg/kg, ip; type: organism-based; design: dose 100 mg/kg, route intraperitoneal; details: in vivo; method in brief: as §3
[23] = Toxicity in ip dosed NMRI mouse; type: organism-based; details: in vivo
[24] = molecular target: 5-hydroxytryptamine receptor 4 (Homo sapiens) (UniProt Q13639); experiment: Activity at 5-HT4R (unknown origin) expressed in COS7 cells assessed as increase in sAPPalpha release relative to 5-HT; type: cell-based; details: COS-7

SMILES: COc1cc(N)c(Cl)cc1C(=O)CCC1CCN(Cc2ccccc2)CC1
- inhibition [1]: 41%
- IC50 (Acetylcholinesterase [2]): 0.0085 µM
- IC50 (Cholinesterase): 1.83 µM
- Ki [3]: 0.0143 µM
- Activity [4]: 65%
- inhibition [5]: 100%

SMILES: COc1cc(N)c(Cl)cc1C(=O)CCC1CCN(CC2CCC2)CC1
- inhibition [6]: 47%

SMILES: COc1cc(N)c(Cl)cc1C(=O)CCC1CCN(CCC2CCCCC2)CC1
- IC50 (Cholinesterase): 6.34 µM

SMILES: COc1cc(N)c(Cl)cc1/C(CCC1CCN(CC2CCCCC2)CC1)=N/O
- Ki [3]: 0.193 µM

SMILES: COc1cc(N)c(Cl)cc1C(=O)CCC1CCN(CC2CCCCCC2)CC1
- inhibition [1]: 46%
- IC50 (Cholinesterase): 4 µM
- Activity [4]: 58%
- inhibition [5]: 99%

SMILES: COc1cc(N)c(Cl)cc1C(O)CCC1CCN(CC2CCCCC2)CC1 (stereo not given)
- IC50 (Acetylcholinesterase [2]): 1.03 µM
- IC50 (Cholinesterase): 3.64 µM
- Ki [3]: 0.122 µM

SMILES: COc1cc(N)c(Cl)cc1C(=O)CCC1CCN(Cc2ccncc2)CC1
- IC50 (Acetylcholinesterase [2]): 0.121 µM
- Ki [3]: 0.0206 µM
- inhibition [6]: 46%

SMILES: COc1cc(N)c(Cl)cc1C(=O)CCC1CCN(Cc2cccnc2)CC1
- IC50 (Acetylcholinesterase [2]): 0.045 µM
- IC50 (Cholinesterase): 9.16 µM
- Ki [3]: 0.0204 µM

SMILES: CO/N=C(\CCC1CCN(CC2CCCCC2)CC1)c1cc(Cl)c(N)cc1OC
- inhibition (Acetylcholinesterase [7]): 33%
- IC50 (Cholinesterase): 7.42 µM

SMILES: CN(C)CCCN1c2ccccc2Sc2ccc(Cl)cc21 [CHLORPROMAZINE]
- Activity (Mus musculus [8]): Toxic
- Activity (Mus musculus [9]): Toxic
- Activity (Mus musculus [10]): Toxic

SMILES: CCCCN1CCC(CCC(=O)c2cc(Cl)c(N)cc2OC)CC1
- IC50 (Acetylcholinesterase [2]): 0.403 µM
- Ki [3]: 0.0093 µM
- Activity (Mus musculus [11]): Active

SMILES: CC(N)Cc1ccccc1 (stereo not given) [AMPHETAMINE]
- Activity (Mus musculus [12]): Toxic
- Activity (Mus musculus [13]): Toxic
- Activity (Mus musculus [14]): Toxic

SMILES: COc1cc(N)c(Cl)cc1C(=O)CCC1CCN(CC2CCCCC2C)CC1 (stereo not given)
- IC50 (Cholinesterase): 4.34 µM

SMILES: COc1cc(N)c(Cl)cc1C(=O)OCC1CCN(CC2CCCCC2)CC1
- IC50 (Cholinesterase): 4.1 µM

SMILES: COc1cc(N)c(Cl)cc1C(=O)NCC1CCN(CC2CCCCC2)CC1
- inhibition (Acetylcholinesterase [7]): 45%
- Ki [3]: 0.00225 µM

SMILES: COc1cc2c(cc1OC)C(=O)C(CC1CCN(Cc3ccccc3)CC1)C2 (stereo not given)
- Activity (Mus musculus [15]): Active

SMILES: COc1cc(N)c(Cl)cc1C(=O)CCC1CCN(CC2CCCC2)CC1
- inhibition [1]: 58%
- IC50 (Cholinesterase): 6.91 µM
- Activity [4]: 48%
- inhibition [5]: 100%

SMILES: COc1cc(N)c(Cl)cc1C(=O)CCC1CCN(CC2CCNCC2)CC1
- inhibition [1]: 69%
- Activity [4]: 20%
- inhibition [6]: 26%
- inhibition [5]: 100%

SMILES: COc1cc(N)c(Cl)cc1C(=O)CCC1CCN(CC2CC2)CC1
- IC50 (Cholinesterase): 6.6 µM

SMILES: COc1cc(N)c(Cl)cc1C(=O)CCC1CCN(CC2CCCCC2)CC1
- Activity (Mus musculus [16]): Active
- inhibition [1]: 73%
- Activity (Mus musculus [17]): Toxic
- Activity (Mus musculus [18]): Non-toxic
- Activity (Mus musculus [19]): Non-toxic
- Activity (Mus musculus [20]): Active
- IC50 (Cholinesterase): 3.53 µM
- Activity [4]: 48.3%
- Activity (Mus musculus [21]): Active
- Activity (Mus musculus [22]): Toxic
- LD50 [23]: 75 mg/kg
- Emax [24]: 22.5%
- inhibition [5]: 100%
